Our source for the T/C, IC50 and solubility values is ChEMBL document CHEMBL1149148, “Synthesis and structure-activity relationships of novel 7-substituted 1,4-dihydro-4-oxo-1-(2-thiazolyl)-1,8-naphthyridine-3-carboxylic acids as antitumor agents. Part 2” (J Med Chem, 2004).

The test system of series [1] is Mus musculus. The series is described as follows: Ratio of median survival time of treated mice (T) to that of median survival time of controls (C) in mice infected with p388 cells (in vivo) at a dose of 6.25 mg/kg. The class given is functional. The procedure, abridged: (§1)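 BDF1 mice implanted ip with 0.1 mL diluted ascites fluid carrying 10⁶ P388 leukemia cells. Dosing ip on days 1 and 5 after implantation. Test compounds were suspended in 0.4% CMC, and reference drugs were dissolved and diluted in distilled water. Seven mice per group. T/C (%) = median survival time of treated group / median survival time of control group × 100.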

Series [2] deals with Mus musculus. The series is described as follows: Ratio of median survival time of treated mice (T) to that of median survival time of controls (C) in mice infected with p388 cells (in vivo) at a dose of 25 mg/kg. It is filed as functional. Summed up:
as §1

For series [3], the system named is Mus musculus. The series is described as follows: Ratio of median survival time of treated mice (T) to that of median survival time of controls (C) in mice infected with p388 cells (in vivo) at a dose of 0.78 mg/kg. It is filed as functional. Summed up: as §1
Series [4] relates to Mus musculus. The series is described as follows: Ratio of median survival time of treated mice (T) to that of median survival time of controls (C) in mice infected with p388 cells (in vivo) at a dose of 1.56 mg/kg. It is filed as functional. The procedure, abridged: as §1
The next series deals with P388. The series is described as follows: Cytotoxic activity against murine P388 leukemia cells. The class given is functional, cell-based. Particulars: Mus musculus.
In series [5] the test system is Mus musculus. The series is described as follows: Ratio of median survival time of treated mice (T) to that of median survival time of controls (C) in mice infected with p388 cells (in vivo) at a dose of 12.5 mg/kg. The class given is functional. Summed up:
as §1

The nature of series [6]: Solubility at pH 7.2. It is filed as physicochemical. The note with it: buffer. Summed up: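 Water solubility measured in pH 7.2 phosphate buffer, reported in mg/mL.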
Series [7] concerns Mus musculus. The series is described as follows: Ratio of median survival time of treated mice (T) to that of median survival time of controls (C) in mice infected with p388 cells (in vivo) at a dose of 3.13 mg/kg. The class given is functional. The procedure, abridged: as §1
The test system of series [8] is Mus musculus. The series is described as follows: Ratio of median survival time of treated mice (T) to that of median survival time of controls (C) in mice infected with p388 cells (in vivo) at a dose of 50 mg/kg. The class given is functional. The procedure, abridged: as §1

In brackets after ≈: the same amount, converted by molar mass.

For `CN[C@@H]1CN(c2ccc3c(=O)c(C(=O)O)cn(-c4nccs4)c3n2)C[C@H]1OC.Cl`, the T/C worked out at 188% with Mus musculus [1]; 300% with Mus musculus [2]; 125% with Mus musculus [3]; 125% with Mus musculus [4]; 238% with Mus musculus [5]; 163% with Mus musculus [7]. The molecule also had an IC50 with P388 of 0.021 µg/mL. The solubility in series [6] came to 19800 µg/mL.

Regarding `C[C@@H]1CN(c2ccc3c(=O)c(C(=O)O)cn(-c4nccs4)c3n2)C[C@H](C)N1.Cl`, half-maximal inhibition in the series on P388 (IC50) required 0.081 µg/mL.

In the series with P388, `C[C@H]1[C@H](N)CCN1c1ccc2c(=O)c(C(=O)O)cn(-c3nccs3)c2n1.Cl` returned an IC50 of 0.094 µg/mL.

On to `CNC1CCN(c2ccc3c(=O)c(C(=O)O)cn(-c4nccs4)c3n2)C1.Cl` (stereo unspecified), for which the T/C is >375% in the series on Mus musculus [8], 300% with Mus musculus [5] and 200% with Mus musculus [7]. The molecule also gave an IC50 in the series with P388 of 0.01 µg/mL. Further, the concentration in solution in series [6] (solubility) came to 8 µg/mL.

For the molecule `COc1cccc2c1C(=O)c1c(O)c3c(c(O)c1C2=O)C[C@@](O)(C(=O)CO)C[C@@H]3O[C@H]1C[C@H](N)[C@H](O)[C@H](C)O1` [DOXORUBICIN], the T/C in the series with Mus musculus [1] is given as 293%; in the series on Mus musculus [3], 173%; in the series with Mus musculus [4], 228%; in the series on Mus musculus [7], 235%.

With CISPLATIN, the T/C with Mus musculus [1] was 290%; in the series on Mus musculus [3], 154%; in the series with Mus musculus [4], 186%; in the series with Mus musculus [7], 239%.

Take `COc1ccccc1N1CCN(c2ccc3c(=O)c(C(=O)O)cn(-c4nccs4)c3n2)CC1.Cl`: the IC50 in the series with P388 is > 1 µg/mL.

Turning to `CN[C@H]1CN(c2ccc3c(=O)c(C(=O)O)cn(-c4nccs4)c3n2)C[C@@H]1OC.Cl` [listing 1 of 2 here], the T/C is 225% in the series with Mus musculus [1]; 300% in the series with Mus musculus [2]; >375% in the series on Mus musculus [8]; 150% with Mus musculus [3]; 250% in the series with Mus musculus [5]; 200% in the series on Mus musculus [7]. In addition, the IC50 in the series with P388 turned out to be 0.01 µg/mL. The molecule also yielded a solubility in series [6] of 20100 µg/mL.

Molecule `O=C(O)c1cn(-c2nccs2)c2nc(-c3cc[nH]n3)ccc2c1=O` gave an IC50 with P388 of 4.34 µg/mL (≈ 12.8 µM).

As for `C[C@H]1CN(c2ccc3c(=O)c(C(=O)O)cn(-c4nccs4)c3n2)C[C@@H]1N.Cl`, the T/C came to 288% with Mus musculus [8], 200% in the series on Mus musculus [5] and 175% in the series on Mus musculus [7]. The IC50 with P388 was 0.0096 µg/mL. This molecule also returned a solubility in series [6] of 17 µg/mL.

For the molecule `CN[C@H]1CN(c2ccc3c(=O)c(C(=O)O)cn(-c4nccs4)c3n2)C[C@@H]1C.Cl`, the T/C in the series on Mus musculus [8] was found to be 75%; with Mus musculus [5] it was 288%; in the series on Mus musculus [7], 188%. Moreover, in the series on P388, inhibition was half-maximal at 0.012 µg/mL (IC50). Also, the solubility in series [6] is 6.2 µg/mL.

Regarding `Cl.N[C@H]1CN(c2ccc3c(=O)c(C(=O)O)cn(-c4nccs4)c3n2)C[C@@H]1CCl`, in the series on P388, inhibition was half-maximal at 0.024 µg/mL (IC50).

In the case of `Cl.O=C(O)c1cn(-c2nccs2)c2nc(N3CCNCC3)ccc2c1=O`, in the series with P388, half-maximal inhibition (IC50) required 0.057 µg/mL.

In the series on P388, `C#Cc1ccc2c(=O)c(C(=O)O)cn(-c3nccs3)c2n1` had a half-maximal inhibitory concentration (IC50) of 2.3 µg/mL (≈ 7.74 µM).

In the case of `Cl.NC1CCN(c2nc3c(cc2Cl)c(=O)c(C(=O)O)cn3-c2nccs2)C1` (stereo unspecified), half-maximal inhibition with P388 (IC50) required 0.227 µg/mL.

On to `CNC1(C)CCN(c2ccc3c(=O)c(C(=O)O)cn(-c4nccs4)c3n2)C1.Cl` (stereo unspecified), for which the T/C in the series with Mus musculus [8] is 113%; with Mus musculus [5], 225%; with Mus musculus [7], 163%. In the series on P388, half-maximal inhibition (IC50) was put at 0.018 µg/mL. In series [6], this molecule showed a solubility of 7.2 µg/mL.

For the molecule `CN[C@H]1CN(c2ccc3c(=O)c(C(=O)O)cn(-c4nccs4)c3n2)C[C@@H]1OC.Cl` [listing 2 of 2 here], the T/C in the series with Mus musculus [1] was 275%; in the series with Mus musculus [2], >375%; in the series on Mus musculus [3] it was 150%; in the series with Mus musculus [4] it was 188%; with Mus musculus [5], >375%; in the series on Mus musculus [7], 225%. The IC50 in the series with P388 stood at 0.0075 µg/mL. In [6], the solubility was 23700 µg/mL.

With `Cl.NC1CCN(c2ccc3c(=O)c(C(=O)O)cn(-c4nccs4)c3n2)C1` (stereo unspecified), the T/C in the series with Mus musculus [8] came out at 125%; in the series with Mus musculus [5], 275%; in the series with Mus musculus [7] it was 188%. In the series with P388, this molecule showed an IC50 of 0.01 µg/mL. The molecule also yielded a solubility in [6] of 6.9 µg/mL.

On to `CO[C@H]1CN(c2ccc3c(=O)c(C(=O)O)cn(-c4nccs4)c3n2)C[C@@H]1N.Cl`, for which the values for the T/C in the series with Mus musculus [8], in the series on Mus musculus [5] and in the series on Mus musculus [7] were 338%, 238% and 163%, respectively. Also, the IC50 in the series with P388 worked out at 0.018 µg/mL. Besides, the solubility in series [6] was 47 µg/mL.

In turn, `CCN[C@H]1CN(c2ccc3c(=O)c(C(=O)O)cn(-c4nccs4)c3n2)C[C@@H]1OC.Cl` gave an IC50 in the series on P388 of 0.025 µg/mL.

Consider `Cc1cc(-c2ccc3c(=O)c(C(=O)O)cn(-c4nccs4)c3n2)cc(C)n1`, for which the IC50 in the series with P388 was 7.37 µg/mL (≈ 19.5 µM).

Turning to `Cl.O=C(O)c1cn(-c2nccs2)c2nc(N3CCCC3)ccc2c1=O`, the IC50 in the series on P388 was 0.066 µg/mL.

`CNC1CN(c2ccc3c(=O)c(C(=O)O)cn(-c4nccs4)c3n2)C1.Cl` came in with an IC50 in the series on P388 of 0.024 µg/mL.

As for `Cl.NC1CCN(c2nc3c(cc2O)c(=O)c(C(=O)O)cn3-c2nccs2)C1` (stereo unspecified), in the series with P388, the IC50 came out at 4.31 µg/mL.

In the series with P388, `Cl.NC1CCN(c2nc3c(cc2[N+](=O)[O-])c(=O)c(C(=O)O)cn3-c2nccs2)C1` (stereo unspecified) showed an IC50 of 2.29 µg/mL.

The molecule `O=C(O)c1cn(-c2nccs2)c2nc(-c3ccccc3)ccc2c1=O` displayed an IC50 in the series with P388 of 6.33 µg/mL (≈ 18.1 µM).

Consider `CC1CC(N)CN1c1ccc2c(=O)c(C(=O)O)cn(-c3nccs3)c2n1.Cl` (stereo unspecified), for which the IC50 in the series with P388 stood at 0.11 µg/mL.

In the case of `CC1(N)CCN(c2ccc3c(=O)c(C(=O)O)cn(-c4nccs4)c3n2)C1.Cl` (stereo unspecified), the T/C is recorded as 138% in the series with Mus musculus [8], 213% with Mus musculus [5] and 150% in the series on Mus musculus [7]. Besides, the IC50 in the series on P388 amounted to 0.019 µg/mL. In addition, the solubility in [6] came out at 3.8 µg/mL.

In turn, `Cl.Nc1cc(N2CCC(N)C2)nc2c1c(=O)c(C(=O)O)cn2-c1nccs1` (stereo unspecified) had an IC50 with P388 of 0.0081 µg/mL.

Take `CN[C@H]1CN(c2ccc3c(=O)c(C(=O)O)cn(-c4nccs4)c3n2)C[C@H]1OC.Cl`: in the series on P388, the IC50 stood at 0.02 µg/mL.

On to `Cl.O=C(O)c1cn(-c2nccs2)c2nc(N3C[C@@H]4CCCN[C@@H]4C3)ccc2c1=O`, for which the midpoint of inhibition in the series on P388, the IC50, lay at 0.017 µg/mL.

For the molecule `CNC1CCCN(c2ccc3c(=O)c(C(=O)O)cn(-c4nccs4)c3n2)C1.Cl` (stereo unspecified), the midpoint of inhibition with P388, the IC50, lay at 0.52 µg/mL.

In the series on P388, `C[C@H]1CN(c2ccc3c(=O)c(C(=O)O)cn(-c4nccs4)c3n2)C[C@]1(C)N.Cl` yielded an IC50 of 0.02 µg/mL.

Turning to `Cl.NC1CCN(c2cc(C(F)(F)F)c3c(=O)c(C(=O)O)cn(-c4nccs4)c3n2)C1` (stereo unspecified), in the series with P388, inhibition was half-maximal at 0.098 µg/mL (IC50).

Consider `CN[C@@H]1CN(c2ccc3c(=O)c(C(=O)O)cn(-c4nccs4)c3n2)[C@H]1C.Cl`, for which, in the series on P388, the IC50 was found to be 0.041 µg/mL.

Take `Cl.NC1CCN(c2cc(Cl)c3c(=O)c(C(=O)O)cn(-c4nccs4)c3n2)C1` (stereo unspecified): in the series on P388, the IC50 worked out at 0.049 µg/mL.

As to `Cl.O=C(O)c1cn(-c2nccs2)c2nc(N3CCOCC3)ccc2c1=O`, in the series with P388, it took 0.12 µg/mL to reach half-maximal inhibition (IC50).

In the case of `CN[C@H]1CN(c2ccc3c(=O)c(C(=O)O)cn(-c4nccs4)c3n2)C[C@@H]1SC.Cl`, the IC50 with P388 worked out at 0.02 µg/mL.

Regarding `Cl.O=C(O)c1cn(-c2nccs2)c2nc(N3CCc4ccccc4C3)ccc2c1=O`, in the series on P388, the IC50 is > 10 µg/mL.

Turning to `C=Cc1ccc2c(=O)c(C(=O)O)cn(-c3nccs3)c2n1`, the half-inhibitory concentration (IC50) in the series on P388 is > 1 µg/mL.

For `Cl.Nc1cc2c(=O)c(C(=O)O)cn(-c3nccs3)c2nc1N1CCC(N)C1` (stereo unspecified), in the series with P388, the IC50 came to 1.01 µg/mL.

Broadly, the T/C is the ratio of treated to control. The term IC50 denotes the concentration that gives 50% inhibition. As a reminder, the solubility is the dissolved amount per volume that the medium holds. Read a low solubility as a poorly soluble substance.
